APP 5'UTR act – activates APP 5'UTR luciferase reporter. SH-SY5Y APP 5'UTR luciferase reporter, luminescence; zero percent = DMSO vehicle wells. activation, % at 2 µM. 190,000 tested, 1% active. AID 1276;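 active = activation above a set limit, based on mean plus 3 SD of controls, cut at about 140% in these data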
STAT1 blocker – STAT1 signaling inhibition | 200,000 tested, 0.35% active | NIH 3T3 STAT1-luciferase reporter, IFN-gamma, luminescence | inhibition, % at 5.5 µM;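 active = inhibition above a set limit, the mean inhibition across all tested compounds plus 3 SD, cut at about 34% in these data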;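 also: 0% = IFN-gamma with DMSO and 100% = IFN-gamma with 300 µM nifuroxazide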
NF-kB neuron act – raises NF-kB expression in human neuronal cells. NF-kB reporter expression; hits give high values. AID 1239. 190,000 tested, 1.6% active. fold change at 12.5 µM; in the data active = fold change above about 3.3
STAT3 act-1 – STAT3 signaling activation. U3A cells, IL-6 STAT3-luciferase reporter, luminescence; 100% = signal with IL-6 EC80 alone. activation (% of control), % at 5.6 µM. 190,000 tested, 0.91% active;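 active = activation above the screen-wide mean of compound activation plus 3 SD, cut at about 130% in these data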;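 also: 0% = background luminescence of wells with medium and substrate only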
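system = STAT3-luciferase reporter U3A cells | reagent = IL-6 stimulus at 33 ng/mL final | timing = 1 h compound pre-exposure, 6 h IL-6 stimulation, 37 °C | measured by = luminescence | evaluation = % activation versus median of IL-6-stimulated wells | control set = IL-6-only wells as 100% reference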
STAT1 act-1 – increases IFN-gamma driven STAT1 reporter signal | NIH 3T3 STAT1-luciferase reporter, luminescence; 100% = IFN-gamma alone, no compound | activation (% of control), % at 5.5 µM | 200,000 tested, 2.6% active | AID 932;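 active = activation above the screen-wide mean activation plus 3 SD, cut at about 130% in these data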;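 also: raw ratio to IFN-gamma control signal so 100% means no change and 0% no light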
STAT3 inh – reduces IL-6 driven STAT3 reporter signal; U3A cells, IL-6 STAT3-luciferase reporter, luminescence; host cell line lacks STAT1; inhibition, % at 5.5 µM; 190,000 tested, 0.89% active; AID 862;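 active = inhibition above the mean inhibition across all screened compounds plus 3 SD, cut at about 44% in these data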;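 also: 0% = DMSO only wells and 100% = 100 µM nifuroxazide control wells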
STAT3 act-2 – confirmation of STAT3 signaling activators; shares compounds with STAT3 act-1; 1,200 tested, 64% active; U3A STAT3-luciferase reporter, IL-6 potentiation, luminescence; U3A cells lack STAT1; 100 means same as IL-6 alone; potentiation (% of control), % at 5.7 µM;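 active = percent activation of the STAT3 luciferase reporter above a set limit taken from the earlier primary screen, cut at about 130% in these data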;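 also: 0% = background signal of medium plus substrate and 100% = median of IL-6 with DMSO wells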
NFkB act STAT3ct – activates NF-kappaB, counter-screen to STAT3 activators | activation (% of control), % at 5.7 µM | human cells, NF-kappaB reporter activation | shares compounds with STAT3 act-1 | 1,200 tested, 11% active | AID 1309; in the data active = activation above about 120%;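 also: reporter induced by TNF-alpha stimulation; 100% = median of stimulated DMSO wells and 0% = no signal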
STAT1 act-2 – STAT1 activation in STAT3 activator counter-screen | shares compounds with STAT3 act-1 | NIH 3T3 STAT1-luciferase reporter, IFN-gamma, luminescence | activation (% of control), % at 5.7 µM | 1,200 tested, 13% active;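 active = activation above the solvent-only control well mean plus 3 SD, set per screening run, cut at about 120% in these data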;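 also: 100% = IFN-gamma with DMSO median signal so 100% means no change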
* marks the source's active call; other numbers are inactive results; . = no result given. This is a sample that favours compounds with a hit; in the whole collection about 5.1% have one here.

SMILES | APP 5'UTR act | STAT1 blocker | NF-kB neuron act | STAT3 act-1 | STAT1 act-1 | STAT3 inh | STAT3 act-2 | NFkB act STAT3ct | STAT1 act-2
Cc1ccccc1N(CC(=O)N/N=C/c1ccc(Cl)cc1)C(=O)c1ccccc1 | -19 | -7 | 0.77 | 96 | 107 | 10 | . | . | .
COc1cc(C2C(C#N)=C(N)Oc3cc(O)ccc32)cc2c1OCO2 (stereo not drawn) | 5 | -7 | 1.1 | 102 | 105 | 2 | . | . | .
O=C(COc1ccccc1Cl)c1ccc[nH]1 | 13 | -23 | 1.4 | 96 | 120 | 6 | . | . | .
Nc1ccc(-c2nc3ccccc3[nH]2)cc1 | 58 | -23 | 2 | 102 | 121 | 2 | . | . | .
CCOC(=O)c1ccc(N/C=C/C(=O)c2ccc(OC)c(OC)c2)cc1 | 12 | -5 | 1.1 | 93 | 105 | 9 | . | . | .
CCN(CC)S(=O)(=O)c1cccc(-c2n[nH]c(=S)n2Cc2ccccc2)c1 | 17 | 2 | 0.93 | 107 | 98 | -2 | . | . | .
Cc1cc(-c2sccc2Br)nc(-n2cccc2)n1 | 10 | -1 | 1.1 | 139* | 98 | -42 | 150* | 107 | 93
O=C(c1ccc2ccccc2n1)N1CCN(c2ccccc2O)CC1 | 43 | 0 | 1.1 | 157* | 100 | -61 | 158* | 103 | 102
Cc1nc(SCc2ccc(Cl)c(Cl)c2)ncc1C(=O)O | 3 | 1 | 1.3 | 97 | 99 | 6 | . | . | .
Cn1c(C(C#N)C(=O)c2ccco2)nc2ccccc21 (stereo not drawn) | 27 | -12 | 1.8 | 136* | 113 | -35 | 136* | 111 | 124*
CCCSc1nnc(Sc2nnnn2-c2ccccc2)s1 | -95 | 10 | 1.2 | 178* | 91 | -83 | 147* | 103 | 90
CC(C)NC(=O)c1ccccc1NC(=O)C(C)Oc1ccccc1 (stereo not drawn) | -5 | 4 | 1.1 | 109 | 94 | -8 | . | . | .
COc1ccc(C)cc1-n1nnnc1SCc1nc2ccccc2s1 | 73 | -19 | 0.69 | 147* | 118 | -47 | 144* | 119 | 128*
CCOC(=O)c1cnn(-c2ncnc3sc(CC)cc23)c1N | 2 | -2 | 1.4 | 144* | 102 | -49 | 147* | 111 | 111
COc1ccc(Cl)cc1C(=O)Nn1c(-c2cccs2)nc2ccccc2c1=O | -5 | -6 | 0.67 | 95 | 105 | 4 | . | . | .
COc1ccccc1N1C(=O)c2cccc3c(C(=O)O)ccc(c23)C1=O | -5 | 11 | 1.2 | 100 | 90 | 6 | . | . | .
O=C(CCCn1c(=O)oc2ccccc21)N1CCc2ccccc2C1 | 11 | 0 | 1.3 | 161* | 100 | -68 | 152* | 109 | 108
COC(=O)N/N=C\c1c(C)[nH]n(-c2ccccc2)c1=O | 28 | -2 | 1.2 | 96 | 100 | 9 | . | . | .
NS(=O)(=O)c1ccc(N=NN2CCCCC2)cc1 | 32 | -23 | 1.9 | 115 | 120 | -17 | . | . | .
NS(=O)(=O)c1ccc(CCNc2nc3c(-c4cccc(F)c4)nnn3c3ccccc23)cc1 | -11 | 4 | 0.56 | 137* | 97 | -40 | 144* | 98 | 110
CC1=NC(=O)C(N=Nc2cccc(O)c2)N1c1ccccc1 (stereo not drawn) | 109 | -14 | 4.2* | 185* | 113 | -89 | 187* | 105 | 120
Cc1sc2nc(N)sc2c1C | 10 | 4 | 1.2 | 162* | 96 | -62 | 147* | 105 | 91
COc1ccc(C(=O)NN(C)c2nc(C(F)(F)F)nc3ccccc23)cc1 | -95 | -5 | 3 | 156* | 102 | -62 | 131 | 165* | 101
O=C(CSc1nnc2c(n1)[nH]c1ccc(S(=O)(=O)N3CCOCC3)cc12)Nc1ccc(F)c(F)c1 | 12 | -10 | 1.3 | 106 | 110 | -7 | . | . | .
CCc1c(C(=O)NC2CCCCC2)[nH]c(C)c1C(C)=O | 0 | 0 | 1.4 | 75 | 100 | 35 | . | . | .
SMILES | APP 5'UTR act | STAT1 blocker | NF-kB neuron act | STAT3 act-1 | STAT1 act-1 | STAT3 inh | STAT3 act-2 | NFkB act STAT3ct | STAT1 act-2
CCCCNC(=O)COC(=O)CCC(=O)c1ccc(F)cc1 | -14 | -7 | 1.2 | 102 | 106 | 4 | . | . | .
Cc1ccc(S(=O)(=O)/N=C2/C=C(Sc3ncn[nH]3)C(=O)c3ccccc32)cc1 | -64 | 15 | 0.83 | 141* | 87 | -52 | 132 | 107 | 83
CCN(CC)S(=O)(=O)c1ccc(Oc2cccc(C(C)=O)c2)nc1 | 2 | 9 | 1 | 101 | 92 | 2 | . | . | .
CN(C)c1cc(O)c(C(=S)Nc2ccccc2)c(N(C)C)c1 | 19 | -8 | 0.96 | 146* | 107 | -48 | 136* | 110 | 113
CC(=O)c1cccc2c(O)c(C3=Nc4ccccc4C3=O)[nH]c12 | 105 | -5 | 4.1* | 138* | 105 | -42 | 152* | 136* | 181*
COc1ccc(-c2noc(COc3ccc4c(c3)OCO4)n2)cc1 | -11 | -2 | 1.3 | 102 | 105 | 2 | . | . | .
N#Cc1c(Cl)c(Cl)c2nnc(-c3ccc(Br)cc3)n2c1Cl | -1 | 8 | 1.2 | 154* | 92 | -54 | 152* | 106 | 95
Cn1/c(=N/N=C/c2ccc(Cl)c([N+](=O)[O-])c2)sc2ccccc21 | 9 | 4 | 1.4 | 156* | 96 | -57 | 148* | 108 | 113
Cc1ccc(CNC(=O)Cc2csc(Nc3nc(=S)[nH]c4ccccc34)n2)cc1 | -10 | 5 | 1.3 | 141* | 96 | -40 | 133* | 104 | 97
O=C(c1ccccc1[N+](=O)[O-])n1cnc2ccccc21 | 15 | -2 | 0.9 | 91 | 103 | 12 | . | . | .
Cc1ccc(-c2nc3cnccn3c2Nc2ccc3c(c2)OCO3)o1 | -9 | -3 | 1.3 | 97 | 103 | 4 | . | . | .
CC(=O)Nc1sc2c(c1C#N)CCCCC2 | 9 | -5 | 1.4 | 99 | 105 | 4 | . | . | .
Cc1ccc(C)c(S(=O)(=O)Nc2cc(SCC(=O)O)c(O)c3ccccc23)c1 | -23 | 7 | 0.62 | 143* | 94 | -56 | 146* | 105 | 108
